Laboratory results from ChEMBL document CHEMBL1126126, “Development, synthesis, and biological evaluation of (-)-trans-(2S,5S)-2-[3-[(2-oxopropyl)sulfonyl]-4-n-propoxy-5-(3- hydroxypropoxy)-phenyl]-5-(3,4,5-trimethoxyphenyl)tetrahydrofuran, a potent orally active platelet-activating factor (PAF) antagonist and its water-soluble prodrug phosphate ester” (J Med Chem, 1992).
Values after ≈ are worked out from the molar mass of the structure shown. Active and inactive are the calls of the source. The calls are words filed in the database; no cut-off is given here.

Tests used:
[1] = Water solubility at pH 7.4; format: physicochemical
Outline: (§1)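 Compound combined with buffered solution at the stated pH, sonicated, shaken 1 h and filtered. Filtrate concentration measured by UV against standards of known concentration; reported in mg/mL.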

[2] = biological target: T1, C5a anaphylatoxin chemotactic receptor 1 (Homo sapiens) (UniProt P21730); assay: (§2) Effect on uM; no effect
T1 sequence (whole entry): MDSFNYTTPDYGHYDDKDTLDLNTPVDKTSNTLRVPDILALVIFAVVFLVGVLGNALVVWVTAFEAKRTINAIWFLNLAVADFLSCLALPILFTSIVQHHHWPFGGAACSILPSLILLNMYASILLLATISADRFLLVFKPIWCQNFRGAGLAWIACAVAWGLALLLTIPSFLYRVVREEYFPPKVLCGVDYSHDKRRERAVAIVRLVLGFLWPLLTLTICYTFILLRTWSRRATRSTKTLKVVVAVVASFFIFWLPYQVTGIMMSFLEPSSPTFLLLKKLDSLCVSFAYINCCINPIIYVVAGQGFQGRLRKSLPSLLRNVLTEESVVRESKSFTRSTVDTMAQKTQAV

[3] = biological target: T2, Cysteinyl leukotriene receptor 1 (Cavia porcellus) (UniProt Q2NNR5); assay: as §2
T2 sequence (whole entry): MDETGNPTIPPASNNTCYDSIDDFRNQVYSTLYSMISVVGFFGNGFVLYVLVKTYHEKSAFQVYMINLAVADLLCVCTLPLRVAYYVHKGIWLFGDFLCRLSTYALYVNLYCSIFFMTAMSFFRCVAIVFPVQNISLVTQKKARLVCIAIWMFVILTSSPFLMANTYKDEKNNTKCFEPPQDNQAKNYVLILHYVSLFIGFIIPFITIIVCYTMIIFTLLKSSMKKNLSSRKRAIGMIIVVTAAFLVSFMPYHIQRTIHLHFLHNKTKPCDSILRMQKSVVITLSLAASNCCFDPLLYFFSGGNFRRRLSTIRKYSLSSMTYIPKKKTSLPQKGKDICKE

[4] = biological target: Leukotriene B4 receptor 1 (Homo sapiens) (UniProt Q15722); assay: as §2
[5] = biological target: Platelet-activating factor receptor (Homo sapiens, UniProt P25105); assay: Inhibition of the binding of [3H]C18-Platelet activating factor to human platelet membrane preparation
[6] = Water solubility was determined; format: ADME; outline: as §1
[7] = species on record: Homo sapiens; assay: Inhibitory activity against PAF-induced aggregation of human platelets suspended in plasma; format: functional
[8] = test system: Rattus norvegicus; assay: In vivo inhibitory activity against PAF induced plasma level of N-acetyl-beta-D-glucosaminidase (NAGA) and hematocrit (plasma extravasation) in male rat after i.v. administration; format: functional; settings: iv
[9] = test system: Rattus norvegicus; assay: In vivo inhibitory activity against PAF induced plasma level of N-acetyl-beta-D-glucosaminidase (NAGA) and hematocrit (plasma extravasation) in male rat after p.o. administration; format: functional; settings: po
[10] = test system: Rattus norvegicus; assay: In vivo inhibitory activity against PAF induced plasma level of N-acetyl-beta-D-glucosaminidase (NAGA) and hematocrit (plasma extravasation) in female rat after p.o. administration; format: functional; settings: po
[11] = test system: Cavia porcellus; assay: In vivo inhibitory activity against PAF induced bronchoconstriction in male guinea pigs; format: functional; settings: read-out: ID50 (the source's name)
[12] = Water solubility at pH 5; format: physicochemical; outline: as §1
[13] = Water solubility at pH 6; format: physicochemical; outline: as §1
[14] = test system: Cavia porcellus; assay: In vivo inhibitory activity against PAF induced bronchoconstriction in female guinea pigs; format: functional; settings: read-out: ID50 (the source's name)
[15] = species on record: Homo sapiens; assay: Inhibitory activity against PAF-induced aggregation of human platelets suspended in buffer [washed platelets (WP)]; format: functional
[16] = test system: Rattus norvegicus; assay: Effect against PAF induced plasma level of N-acetyl-beta-D-glucosaminidase (NAGA) and plasma extravasation in male rat at a dose of 1 mg/kg by single administration after 6 hour; format: functional
[17] = test system: Angiotensin II receptor (Oryctolagus cuniculus); assay: Effect on uM; no effect

Leukotriene B4 receptor 1 (Homo sapiens), sequence (Q15722 whole entry): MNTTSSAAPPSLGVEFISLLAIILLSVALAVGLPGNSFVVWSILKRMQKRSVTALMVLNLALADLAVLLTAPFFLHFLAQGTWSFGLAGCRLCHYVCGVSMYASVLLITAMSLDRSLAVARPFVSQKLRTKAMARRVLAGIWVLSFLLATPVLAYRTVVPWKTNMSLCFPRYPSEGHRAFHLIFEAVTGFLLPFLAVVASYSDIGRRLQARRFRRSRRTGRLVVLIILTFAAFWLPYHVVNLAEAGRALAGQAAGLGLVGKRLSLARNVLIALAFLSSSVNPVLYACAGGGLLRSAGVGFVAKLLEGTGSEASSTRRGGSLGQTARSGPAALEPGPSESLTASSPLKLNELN
Platelet-activating factor receptor, sequence (P25105 whole entry): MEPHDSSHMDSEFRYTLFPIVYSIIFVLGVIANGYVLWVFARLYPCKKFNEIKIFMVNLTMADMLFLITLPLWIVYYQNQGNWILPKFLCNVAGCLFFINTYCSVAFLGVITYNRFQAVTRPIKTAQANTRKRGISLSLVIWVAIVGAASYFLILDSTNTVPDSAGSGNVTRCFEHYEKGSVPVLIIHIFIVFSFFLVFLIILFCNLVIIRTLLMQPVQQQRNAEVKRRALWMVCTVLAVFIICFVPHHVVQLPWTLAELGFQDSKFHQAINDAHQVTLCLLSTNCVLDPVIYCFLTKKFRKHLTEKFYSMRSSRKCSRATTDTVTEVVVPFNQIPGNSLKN

Row | SMILES | inhibition [3] | inhibition [4] | solubility [6] [µg/mL] | IC50 [7] [nM] | solubility [12] [µg/mL] | solubility [13] [µg/mL] | inhibition [2] | IC50 [5] [nM] | ED50 [8] [mg/kg] | ED50 [9] [mg/kg] | ED50 [10] [mg/kg] | ED50 [11] [mg/kg] | also measured
1 | CCCOc1c(OCCCOP(=O)([O-])O)cc([C@@H]2CC[C@@H](c3cc(OC)c(OC)c(OC)c3)O2)cc1S(=O)(=O)CC(C)=O.[K+] | inactive | inactive |  |  |  |  | inactive |  |  |  |  |  | solubility [1]: > 30000 µg/mL
2 | CCCOc1c(OC)cc([C@H]2CC[C@H](c3cc(OC)c(OC)c(OC)c3)O2)cc1S(C)(=O)=O (single isomer, unassigned) |  |  |  |  |  |  |  | 9 |  |  |  |  | 
3 | CCCOc1c(OC)cc([C@@H]2CC[C@@H](c3cc(OC)c(OC)c(OC)c3)O2)cc1S(=O)(=O)CCO |  |  | 2 (≈ 3.92 µM) | 55 |  |  |  |  | 0.1 | 2.3 | 0.1 | 0.19 | 
4 | CCCOc1c(OCCCn2ccnc2)cc([C@@H]2CC[C@@H](c3cc(OC)c(OC)c(OC)c3)O2)cc1S(=O)(=O)CC(C)=O | inactive | inactive |  |  | 5500 (≈ 8920 µM) | 800 (≈ 1300 µM) | inactive |  |  |  |  |  | 

Continued, in another order:

Row | inhibition [3] | inhibition [4] | solubility [6] [µg/mL] | IC50 [7] [nM] | solubility [12] [µg/mL] | solubility [13] [µg/mL] | SMILES | inhibition [2] | IC50 [5] [nM] | ED50 [8] [mg/kg] | ED50 [9] [mg/kg] | ED50 [10] [mg/kg] | ED50 [11] [mg/kg] | also measured
5 | inactive | inactive | 100 (≈ 176 µM) |  |  |  | CCCOc1c(OCCCO)cc([C@@H]2CC[C@@H](c3cc(OC)c(OC)c(OC)c3)O2)cc1S(=O)(=O)CC(C)=O | inactive |  |  |  |  |  | 
6 | inactive | inactive |  | 19 | 5400 (≈ 8490 µM) | 900 (≈ 1420 µM) | CCCOc1c(OCCCN2CCOCC2)cc([C@@H]2CC[C@@H](c3cc(OC)c(OC)c(OC)c3)O2)cc1S(=O)(=O)CC(C)=O | inactive | 2.5 | 0.037 | 0.15 | 0.2 | 0.06 | ED50 [14]: 0.04 mg/kg; IC50 [15]: 1 nM; inhibition in vivo at 1 mg/kg [16]: 60%; inhibition [17]: inactive
